In ChEMBL document CHEMBL1126572, “Synthesis and pharmacological activity of a series of dihydro-1H-pyrrolo[1,2-a]imidazole-2,5(3H,6H)-diones, a novel class of potent cognition enhancers” (J Med Chem, 1993):

How the values were obtained:
Rattus norvegicus [1] = test: Percent reversal of scopolamine-induced amnesia rat following 1.0 mg/kg i.p.; format: functional; details: route intraperitoneal
In short: (§1)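 Male Wistar rats, 200–220 g, acclimatised ≥1 week; one-trial step-through passive avoidance in two-compartment box with electrifiable grid floor. Scopolamine hydrobromide 0.66 mg/kg sc 60 min before learning, test compound or vehicle 30 min before scopolamine; 45 rats per experiment split into saline, scopolamine and treated groups. % amnesia reversal computed from group retention; Fisher's exact test versus scopolamine group.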

Rattus norvegicus [2] = test: Percent reversal of scopolamine-induced amnesia rat following 10 mg/kg i.p.; format: functional; details: route intraperitoneal; in short: as §1
[3] = Basicity was assessed from pKB; format: ADME
Rattus norvegicus [4] = test: Percent reversal of scopolamine-induced amnesia rat at 1.0 mg/kg po; format: functional; in short: as §1
Rattus norvegicus [5] = test: Percent reversal of scopolamine-induced amnesia rat at 10 mg/kg po; format: functional; in short: as §1
Rattus norvegicus [6] = test: Percent reversal of scopolamine-induced amnesia rat at 0.1 mg/kg ip; format: functional; details: route intraperitoneal; in short: as §1
Rattus norvegicus [7] = test: Percent reversal of scopolamine-induced amnesia rat at 0.3 mg/kg ip; format: functional; details: route intraperitoneal; in short: as §1
Rattus norvegicus [8] = test: Percent reversal of scopolamine-induced amnesia rat at 30 mg/kg po; format: functional; in short: as §1
Rattus norvegicus [9] = test: Tested for running time in radial maze test in rats on the day of treatment at 1 mg/kg sc along with Scopolamine at 50 ug/kg sc; format: functional; details: route subcutaneous
In short: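 Male Wistar rats (2 months, 250 g) food-restricted to 80–85% body weight, trained in eight-arm radial maze to criterion (≤9 choices, 3 consecutive days). Scopolamine 50 μg/kg sc 60 min and compound (saline, 2 mL/kg) 90 min before test; mean running time = total running time/total choices, video-tracked; compared with performance on days before and after treatment.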

Rattus norvegicus [10] = test: Tested for efficiency in responding in radial maze test in rat on the day before treatment at 1 mg/kg sc along with Scopolamine at 50 ug/kg sc; format: functional; details: route subcutaneous
In short: (§2)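 Male Wistar rats (2 months old, 250 g), food-restricted to 80-85% body weight, were trained daily in an eight-arm radial maze to criterion (≤9 choices on 3 consecutive days). Scopolamine was given sc 60 min before testing and the test drug sc in saline 90 min before. Treatments were ≥3 days apart with retraining. Efficiency was scored as 8/total choices × 100.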

Rattus norvegicus [11] = test: Tested for running time in radial maze test in rat on the day before treatment at 1 mg/kg sc along with Scopolamine at 50 ug/kg sc; format: functional; details: route subcutaneous
In short: (§3)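 Eight-arm radial maze in male Wistar rats (2 months old, 250 g) held at 80-85% body weight and trained to ≤9 choices for 3 consecutive days. Scopolamine was given sc 60 min pre-test and the drug sc in isotonic saline 90 min pre-test. Position was video-tracked. Mean running time (s) was total task time divided by number of choices.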

Rattus norvegicus [12] = test: Percent reversal of scopolamine-induced amnesia rat at 0.3 mg/kg po; format: functional; in short: as §1
Rattus norvegicus [13] = test: Tested for efficiency in responding in radial maze test in rat on the day of treatment at 1 mg/kg sc along with Scopolamine at 50 ug/kg sc; format: functional; details: route subcutaneous; in short: as §2
Rattus norvegicus [14] = test: Tested for running time in radial maze test in rat on the day after treatment at 1 mg/kg sc along with Scopolamine at 50 ug/kg sc; format: functional; details: route subcutaneous; in short: as §3
Rattus norvegicus [15] = test: Tested for efficiency in responding in radial maze test in rat on the day after treatment at 1 mg/kg sc along with Scopolamine at 50 ug/kg sc; format: functional; details: route subcutaneous
Rattus norvegicus [16] = test: Tested for running time in radial maze test in rat on the day of treatment at 1 mg/kg sc along with Scopolamine at 50 ug/kg sc; format: functional; details: route subcutaneous; in short: as §3

| Compound | Reversal (Rattus norvegicus [1]) [%] | Reversal (Rattus norvegicus [2]) [%] | Reversal (Rattus norvegicus [4]) [%] | Reversal (Rattus norvegicus [5]) [%] | Reversal (Rattus norvegicus [7]) [%] | also measured |
| --- | --- | --- | --- | --- | --- | --- |
| O=C1CCC2N1CC(=O)N2C(=O)OCc1ccccc1 (stereo not drawn) | 31 | 12 |  |  |  |  |
| NC(=O)CNCc1ccccc1 |  |  |  |  |  | pKB [3]: 7.2 |
| O=C1CN2C(=O)CCCC2N1 (stereo not drawn) | 27 | 27 | 0 | 0 |  |  |
| CCOC(=O)CN1C(=O)CN2C(=O)CCC12 (stereo not drawn) | 3 | 0 |  |  |  |  |
| CCOC(=O)C12CCC(=O)N1CC(=O)N2 (stereo not drawn) | 25 | 62 | 0 | 0 |  |  |
| O=C1NC2CCC(=O)N2[C@@H]1Cc1ccccc1 (stereo partly drawn) | 19 | 0 |  |  | 42 | Reversal (Rattus norvegicus [6]): 15% |
| CC12CCC(=O)N1CC(=O)N2 (stereo not drawn) | 40 | 46 |  | 0 | 0 | Reversal (Rattus norvegicus [8]): 26% |
| C[C@H]1C(=O)NC2CCC(=O)N21 (stereo partly drawn) | 52 | 3 |  |  | 0 |  |
| O=C1CN2C(=O)CCC2N1 (stereo not drawn) [DIMIRACETAM] | 68 | 70 | 75 | 60 | 16 | Time (Rattus norvegicus [9]): 34.6 s; Efficiency (Rattus norvegicus [10]): 96.3%; Time (Rattus norvegicus [11]): 16.6 s; Reversal (Rattus norvegicus [12]): 28%; Efficiency (Rattus norvegicus [13]): 75.6%; Time (Rattus norvegicus [14]): 19.6 s; Reversal (Rattus norvegicus [8]): 40%; Efficiency (Rattus norvegicus [15]): 88.6% |
| O=C1CN2C(=O)CCC2(C(=O)O)N1 (stereo not drawn) | 14 | 53 | 1 | 33 |  |  |
| O=C1CN2C(=O)CCCCC2N1 (stereo not drawn) | 22 | 12 |  |  |  |  |
| O=C1NC2CCC(=O)N2C1CO (stereo not drawn) | 38 |  | 0 | 42 | 30 | Reversal (Rattus norvegicus [6]): 3%; Reversal (Rattus norvegicus [8]): 0% |
| CC1C(=O)NC2(C)CCC(=O)N12 (racemic) |  |  |  |  |  | Reversal (Rattus norvegicus [4]; 1 mg/kg): 17%; Reversal (Rattus norvegicus [1]; 1 mg/kg): 38%; Reversal (Rattus norvegicus [2]; 10 mg/kg): 0%; Reversal (Rattus norvegicus [5]; 10 mg/kg): 42%; Reversal (Rattus norvegicus [7]; 0.3 mg/kg): 30% |
| NC(=O)C12CCC(=O)N1CC(=O)N2 (stereo not drawn) | 62 | 38 | 0 | 0 | 38 |  |
| CC(C)CC1C(=O)NC2CCC(=O)N21 (stereo not drawn) | 3 | 0 |  |  |  |  |
| O=C1NC2CCC(=O)N2[C@H]1Cc1ccccc1 (stereo partly drawn) | 53 | 0 | 42 | 0 | 53 | Reversal (Rattus norvegicus [12]): 0%; Reversal (Rattus norvegicus [6]): 0%; Reversal (Rattus norvegicus [8]): 7% |
| NC(=O)CN1CC(O)CC1=O (stereo not drawn) [OXIRACETAM] | 12 | 53 |  | 27 |  | Reversal (Rattus norvegicus [8]): 69% |
| CCN1C(=O)CN2C(=O)CCC12 (stereo not drawn) | 0 | 0 |  |  |  |  |
| CC(=O)N1C(=O)CN2C(=O)CCC21 (stereo not drawn) | 0 | 0 |  |  |  |  |
| CC1C(=O)NC2CCC(=O)N21 (racemic) | 38 | 38 | 9 | 33 |  |  |
| CN1[C@@H]2C[C@@H](OC(=O)[C@H](CO)c3ccccc3)C[C@H]1[C@@H]1O[C@@H]12 [SCOPOLAMINE] |  |  |  |  |  | Efficiency (Rattus norvegicus [10]): 87.3%; Time (Rattus norvegicus [11]): 14.3 s; Efficiency (Rattus norvegicus [13]): 63.9%; Time (Rattus norvegicus [14]): 19.6 s; Efficiency (Rattus norvegicus [15]): 83.9%; Time (Rattus norvegicus [16]): 34.6 s |
| NC(=O)CN1C(=O)CN2C(=O)CCC12 (stereo not drawn) | 49 | 62 | 0 | 9 |  |  |
| CC1C(=O)NC2(C)CCC(=O)N12 (stereo in doubt; 18 (S)) |  |  |  |  |  | Reversal (Rattus norvegicus [4]; 1 mg/kg): 21%; Reversal (Rattus norvegicus [1]; 1 mg/kg): 65%; Reversal (Rattus norvegicus [2]; 10 mg/kg): 44%; Reversal (Rattus norvegicus [5]; 10 mg/kg): 26%; Reversal (Rattus norvegicus [7]; 0.3 mg/kg): 10%; Reversal (Rattus norvegicus [8]): 37% |
